According to the RNAGym collection of RNA variant scans (doi:10.1038/s41586-018-0170-7):

B1: tRNA (parent)
chain: GUUCCGUUGGCGUAAUGGUAACGCGUCUCCCUCCUAAGGAGAAGACUGCGGGUUCGAGUCCCGUACGGAACG

Variants of: B1
Test: yeast fitness, log relative to wild type (ln ratio); higher = fitter; tRNA-Arg(CCU), competitive growth, 37 C, 1 M NaCl
How it was run: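 Variants were counted by 125 bp paired-end Illumina sequencing after pools of a combinatorial tRNA-Arg(CCU) library, held on a HIS3 centromeric plasmid in BY4742 lacking the chromosomal gene, grew ~6.5 generations (~26.5 h) in SC-HIS 1M NaCl at 37 °C. Each genotype's fitness is the natural log of its generations relative to the wild type's. Generations were OD-scaled log2 output/input frequencies, inverse-variance weighted over replicates.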

Compared with G1A G6A A70G, U2C G6A C27U A43C C66U is lower in “yeast fitness (ln)” value: -0.156 for the first, -0.179 for the second.

Compared with G1A C27U C66U A70G C71U, G6A C27U A43C C66U A69G A70G is lower in “yeast fitness (ln)” value: -0.225 for the first, -0.374 for the second.

First: U2G G6U C27U C66A
Second: A43C C46U C66U A69G A70U
The “yeast fitness (ln)” value of the first is higher: -0.0883 for the first, -0.121 for the second.

Going from U2C C27U A43C C46U A70U C71U to G1A U2C G6U C27U A43C C46U C66A A70U C71U, the “yeast fitness (ln)” value falls from -0.0649 to -0.124.

Going from C46U C66U A70U C71U to G1A G6A C27U A43C C46U A69G C71U, the “yeast fitness (ln)” value falls from -0.148 to -0.268.

First: C27U
Second: U2C G6U A43C C66A A70U
The “yeast fitness (ln)” value of the first is higher: -0.0106 for the first, -0.168 for the second.

First: C27U A43C C66U A69G A70U C71U
Second: U2G G6A C27U A43C C66U
The “yeast fitness (ln)” value of the first is lower: -0.37 for the first, -0.113 for the second.

Going from U2G G6U C27U C46U C66A to U2G G6U C66A A69G C71U, the “yeast fitness (ln)” value rises from -0.144 to -0.101.

Compared with G6A A43C C66U A70U, G1A U2C G6A C46U C71U is higher in “yeast fitness (ln)” value: -0.204 for the first, -0.108 for the second.

First: G1A U2G C27U A43C C66A A69G A70G
Second: U2C G6U A43C C46U C66A
The “yeast fitness (ln)” value of the first is lower: -0.27 for the first, -0.0972 for the second.

Compared with G1A U2G C46U A69G, G1A U2G G6U A43C C66A A70G C71U is lower in “yeast fitness (ln)” value: -0.13 for the first, -0.301 for the second.

First: U2C G6U C27U A43C C46U A69G A70U C71U
Second: U2C A43C C46U C66U A69G A70G C71U
The “yeast fitness (ln)” value of the first is higher: -0.309 for the first, -0.315 for the second.

First: G1A U2C G6U C66A A69G A70U
Second: U2G G6U C46U C71U
The “yeast fitness (ln)” value of the first is higher: 0.0124 for the first, -0.134 for the second.

First: U2G G6U C27U A43C C46U C66U A69G
Second: G1A U2C G6U C46U C66U A69G A70U
The “yeast fitness (ln)” value of the first is lower: -0.317 for the first, -0.156 for the second.

First: G1A G6A C27U C46U C66U
Second: G6U C27U C46U A69G A70U
The “yeast fitness (ln)” value of the first is lower: -0.421 for the first, -0.292 for the second.

Going from G1A U2C C27U A43C C71U to G1A G6A A43C C46U C66U C71U, the “yeast fitness (ln)” value rises from -0.0487 to -0.0152.

First: U2G A43C C46U C66A A69G A70G C71U
Second: U2C C27U A43C C66U A70G C71U
The “yeast fitness (ln)” value of the first is lower: -0.21 for the first, -0.207 for the second.

First: U2G G6A A43C C66A A70U C71U
Second: U2G C27U A43C A69G C71U
The “yeast fitness (ln)” value of the first is lower: -0.33 for the first, -0.318 for the second.

Compared with G1A U2G G6U C66U A69G A70G C71U, G1A C27U C66A A70U C71U is higher in “yeast fitness (ln)” value: -0.529 for the first, -0.243 for the second.

Compared with G1A U2C G6A C27U A43C C46U A69G A70G, G1A U2G G6U A43C C46U C66A A69G A70G C71U is lower in “yeast fitness (ln)” value: -0.225 for the first, -0.378 for the second.

Compared with G1A U2C A43C C66A A69G A70G C71U, G1A G6A A43C C46U A69G A70G C71U is lower in “yeast fitness (ln)” value: -0.238 for the first, -0.252 for the second.

Compared with G1A G6A A43C C46U C66U A69G A70U, U2C G6A A43C A70U C71U is higher in “yeast fitness (ln)” value: -0.479 for the first, -0.126 for the second.

First: U2C C27U A43C A70U
Second: U2G G6U C46U A70G C71U
The “yeast fitness (ln)” value of the first is higher: -0.152 for the first, -0.165 for the second.

Going from G1A U2G G6U C27U A43C C46U A70U to U2G G6A C27U C66U A70U C71U, the “yeast fitness (ln)” value falls from -0.341 to -0.364.

Going from G1A C27U C66U A70G to G6U C27U C66U A70U, the “yeast fitness (ln)” value falls from -0.176 to -0.261.

First: G1A U2G G6U C27U C46U C66A C71U
Second: U2G C27U A43C C46U A69G C71U
The “yeast fitness (ln)” value of the first is higher: -0.175 for the first, -0.193 for the second.

First: U2G C27U A70G C71U
Second: G1A U2C A43C C46U C66U A69G A70G C71U
The “yeast fitness (ln)” value of the first is higher: -0.178 for the first, -0.417 for the second.

First: G6A C46U C66A A69G A70G
Second: G6A C27U A43C C46U
The “yeast fitness (ln)” value of the first is lower: -0.148 for the first, -0.084 for the second.

First: G1A G6A A43C C46U C66A A69G A70G C71U
Second: G1A U2G C46U C71U
The “yeast fitness (ln)” value of the first is lower: -0.261 for the first, -0.25 for the second.

Going from G1A U2G G6A A43C C46U A69G A70G to U2C G6A C27U A43C C46U A70U C71U, the “yeast fitness (ln)” value rises from -0.292 to -0.113.

First: U2C C27U C46U C66U A69G A70G
Second: U2G G6A A70U C71U
The “yeast fitness (ln)” value of the first is higher: -0.0845 for the first, -0.107 for the second.

Compared with C27U A43C C46U C66A A70U C71U, G1A U2C G6A C66U A69G A70G is higher in “yeast fitness (ln)” value: -0.301 for the first, -0.0913 for the second.

Compared with G1A G6U C27U A43C C66U A70G, G1A U2C G6U C27U A43C C46U A69G A70U is higher in “yeast fitness (ln)” value: -0.609 for the first, -0.183 for the second.

First: U2C C27U C66U A70G C71U
Second: U2C G6U C27U A43C C46U A70U
The “yeast fitness (ln)” value of the first is lower: -0.172 for the first, -0.151 for the second.

Compared with G1A G6A A43C C46U C66U A69G A70G C71U, G1A U2G C46U A69G A70U C71U is higher in “yeast fitness (ln)” value: -0.274 for the first, -0.0215 for the second.

First: G1A U2G G6U A43C C46U A69G A70U C71U
Second: U2C C27U A43C C46U A69G A70U C71U
The “yeast fitness (ln)” value of the first is lower: -0.398 for the first, -0.307 for the second.

Compared with U2G G6U C66U A69G A70U C71U, U2C C27U A43C C66U A70G is higher in “yeast fitness (ln)” value: -0.421 for the first, -0.232 for the second.

Compared with G1A U2G G6A A43C C46U A69G A70G C71U, U2G C27U A43C C66A A69G A70U C71U is lower in “yeast fitness (ln)” value: -0.303 for the first, -0.477 for the second.

First: G1A G6A A43C A70G
Second: G1A U2G G6U C27U A43C C46U A69G A70G C71U
The “yeast fitness (ln)” value of the first is higher: -0.12 for the first, -0.446 for the second.

First: G1A U2G G6U C27U A43C C66A A70U C71U
Second: U2C A43C C46U C66A A69G A70G
The “yeast fitness (ln)” value of the first is lower: -0.433 for the first, -0.15 for the second.

First: U2G G6U C27U C46U C66U A69G A70G C71U
Second: U2G A43C C46U C66U A69G A70U
The “yeast fitness (ln)” value of the first is lower: -0.356 for the first, -0.172 for the second.

Compared with U2C C46U C66U, G1A U2G C27U C46U A70G C71U is lower in “yeast fitness (ln)” value: -0.171 for the first, -0.503 for the second.
